According to ChEMBL document CHEMBL1125194, “Probing the bradykinin receptor: mapping the geometric topography using ethers of hydroxyproline in novel peptides” (J Med Chem, 1991):

Key:
[1] = Antagonistic activity of compound was measured for bradykinin receptor in guinea pig ileum; assay type: functional, tissue-based; settings: Cavia porcellus, read-out: pA2 (converted)
How it was run: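 Guinea pig ileal longitudinal muscle strips, which express only B2 receptors. Cumulative bradykinin dose-response curves were run without and with increasing antagonist concentrations (0.1-0.3 μM), and antagonism was expressed as pA2. Agonist activity was also checked at concentrations up to 10 μM.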

[2] = Antagonistic activity of compound was measured in SV-T2 cells; assay type: functional, cell-based; settings: Mus musculus, read-out: pA2 (converted)
How it was run: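 SV-T2 fibroblasts, which express only B2 receptors. Antagonism of bradykinin-stimulated prostaglandin synthesis was measured and expressed as pA2. Agonist activity was also checked at concentrations up to 10 μM.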

[3] = Binding affinity of compound was measured for bradykinin receptor in guinea pig ileum; assay type: tissue-based, Cavia porcellus

Row | Compound | Kb [1] [nM] | Kb [2] [nM] | Ki [3] [nM]
1 | CO[C@@H]1C[C@@H](C(=O)N2Cc3ccccc3CC2C(=O)N[C@@H](CCCN=C(N)N)C(=O)O)N(C(=O)[C@H](CO)NC(=O)[C@@H](NC(=O)CNC(=O)[C@@H]2C[C@H](O)CN2C(=O)[C@@H]2CCCN2C(=O)[C@H](CCCN=C(N)N)NC(=O)[C@H](N)CCCN=C(N)N)c2cccs2)C1 (stereo partly drawn) | 186 | 3.98 | 2.12
2 | CCCO[C@@H]1C[C@@H](C(=O)N2Cc3ccccc3C[C@H]2C(=O)N[C@@H](CCCN=C(N)N)C(=O)O)N(C(=O)[C@H](CO)NC(=O)[C@@H](NC(=O)CNC(=O)[C@@H]2C[C@H](O)CN2C(=O)[C@@H]2CCCN2C(=O)[C@H](CCCN=C(N)N)NC(=O)[C@H](N)CCCN=C(N)N)c2cccs2)C1 | 24.5 | 1.58 | 0.77
3 | CCCO[C@@H]1C[C@@H](C(=O)N2C3CCCCC3C[C@H]2C(=O)N[C@@H](CCCN=C(N)N)C(=O)O)N(C(=O)[C@H](CO)NC(=O)[C@@H](NC(=O)CNC(=O)[C@@H]2C[C@H](O)CN2C(=O)[C@@H]2CCCN2C(=O)[C@H](CCCN=C(N)N)NC(=O)[C@H](N)CCCN=C(N)N)c2cccs2)C1 (stereo partly drawn) | 2.88 | 0.251 | 0.16
4 | CO[C@H]1C[C@@H](C(=O)N2Cc3ccccc3C[C@H]2C(=O)N[C@@H](CCCN=C(N)N)C(=O)O)N(C(=O)[C@H](CO)NC(=O)[C@@H](NC(=O)CNC(=O)[C@@H]2C[C@H](O)CN2C(=O)[C@@H]2CCCN2C(=O)[C@H](CCCN=C(N)N)NC(=O)[C@H](N)CCCN=C(N)N)c2cccs2)C1 | 8910 | 251 | 102
5 | CCCO[C@H]1C[C@@H](C(=O)N2Cc3ccccc3C[C@H]2C(=O)N[C@@H](CCCN=C(N)N)C(=O)O)N(C(=O)[C@H](CO)NC(=O)[C@@H](NC(=O)CNC(=O)[C@@H]2C[C@H](O)CN2C(=O)[C@@H]2CCCN2C(=O)[C@H](CCCN=C(N)N)NC(=O)[C@H](N)CCCN=C(N)N)c2cccs2)C1 | 5750 | 158 | 144
6 | NC(N)=NCCC[C@@H](N)C(=O)N[C@@H](CCCN=C(N)N)C(=O)N1CCC[C@H]1C(=O)N1C[C@H](O)C[C@H]1C(=O)NCC(=O)N[C@@H](Cc1ccccc1)C(=O)N[C@@H](CO)C(=O)N[C@H](Cc1ccccc1)C(=O)N[C@@H](Cc1ccccc1)C(=O)N[C@@H](CCCN=C(N)N)C(=O)O | 1510 | 10 | 57.9
